From ChEMBL document CHEMBL1155242, “Radiolabeled 5-iodo-3'-O-(17beta-succinyl-5alpha-androstan-3-one)-2'-deoxyuridine and its 5'-monophosphate for imaging and therapy of androgen receptor-positive cancers: synthesis and biological evaluation” (J Med Chem, 2009) come the findings set out here.

Molecules are shown by their SMILES. A value given as a limit tells only on which side of the number the result lay.

The target in data set [1] is T1, Sex hormone-binding globulin (Homo sapiens, UniProt P04278).
T1 sequence (P04278 whole entry): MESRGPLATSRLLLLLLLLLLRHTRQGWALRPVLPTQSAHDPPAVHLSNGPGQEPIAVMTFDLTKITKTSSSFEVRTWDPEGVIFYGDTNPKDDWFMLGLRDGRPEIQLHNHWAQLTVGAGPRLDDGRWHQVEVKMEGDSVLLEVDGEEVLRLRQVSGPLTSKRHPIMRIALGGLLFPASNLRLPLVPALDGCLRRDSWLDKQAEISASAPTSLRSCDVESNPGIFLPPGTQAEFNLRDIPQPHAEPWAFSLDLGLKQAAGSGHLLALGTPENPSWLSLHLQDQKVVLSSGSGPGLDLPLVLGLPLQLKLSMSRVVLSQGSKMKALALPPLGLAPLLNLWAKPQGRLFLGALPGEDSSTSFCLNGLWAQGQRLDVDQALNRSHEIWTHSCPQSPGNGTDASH
Description: Binding affinity to human sex hormone binding globulin at 20 uCi after 60 mins by reversed phase HPLC analysis. In kind it is ADME. Particulars: 1 h; call rule not given here.

Data set [2] has as its system OVCAR-3. Description: Antitumor activity against human OVCAR-3 cells xenografted in athymic NCr mouse assessed as solid tumor weight in peritoneum at 0.25 mCi, ip administered 31 days after tumor implantation as single bolus dose measured 55 days after implantation by gamma counting in presence of SHBG (Rvb= 1.9 +/- 0.8 g). The data set is classed as functional.
Data set [3] addresses Albumin (Mus musculus, UniProt P07724). Description: Binding affinity to mouse serum albumin at 20 uCi after 60 mins by size-exclusion HPLC analysis. Particulars: isolated protein, 1 h. In kind it is ADME. (Size exclusion chromatography separates by hydrodynamic size, large species first.)
Data set [4] is described as follows: Chemical stability in phosphate buffer saline by HPLC analysis. In kind it is physicochemical.
Data set [5] can be described thus: Biodistribution in uterus of athymic NCr mouse xenografted with human OVCAR-3 cells assessed per gram of tissue at an average 39.5 uCi/dose, ip administered 9 days after tumor implantation as six fractionated doses every 4 days measured after 2 weeks of last dose by gamma counting. Particulars: in vivo, 336 h. The data set is classed as ADME, organism-based. The essentials: (§1)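 OVCAR-3-bearing and healthy athymic mice given fractionated ip doses on the six-dose every-4-days schedule; tissues, tumor and lavaged cells γ-counted at necropsy, %ID/g; DNA-bound 125I in cells measured as cpm/cell.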

Data set [6] has as its system Lung. The experiment in a line: Biodistribution in lung of athymic NCr mouse xenografted with human OVCAR-3 cells assessed per gram of tissue at an average 39.5 uCi/dose, ip administered 9 days after tumor implantation as six fractionated doses every 4 days measured after 2 weeks of last dose by gamma counting. Particulars: in vivo, 336 h. In kind it is ADME, organism-based. The method, boiled down: as §1
(In general: In xenograft studies the graft and the host belong to different species.)

For data set [7], the target named is T2, Sex hormone-binding globulin (Oryctolagus cuniculus, UniProt P15196).
T2 sequence (P15196 whole entry): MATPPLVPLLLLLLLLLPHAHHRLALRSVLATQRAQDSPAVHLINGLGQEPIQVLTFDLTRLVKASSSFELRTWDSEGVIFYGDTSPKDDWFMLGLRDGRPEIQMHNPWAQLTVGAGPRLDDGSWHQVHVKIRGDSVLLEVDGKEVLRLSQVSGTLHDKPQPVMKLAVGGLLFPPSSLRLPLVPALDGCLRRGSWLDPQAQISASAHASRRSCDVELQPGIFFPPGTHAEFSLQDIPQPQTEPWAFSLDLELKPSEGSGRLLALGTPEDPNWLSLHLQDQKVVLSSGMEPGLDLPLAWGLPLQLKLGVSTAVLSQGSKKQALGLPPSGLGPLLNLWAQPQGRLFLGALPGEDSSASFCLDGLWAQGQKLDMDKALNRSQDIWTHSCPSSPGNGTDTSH
Description: Binding affinity to rabbit sex hormone binding globulin at 20 uCi after 60 mins by reversed phase HPLC analysis. In kind it is ADME. The settings on record: 1 h.

The target in data set [8] is T1, Sex hormone-binding globulin. Description: Binding affinity to human sex hormone binding globulin at 20 uCi after 60 mins by size-exclusion HPLC analysis. The data set is classed as ADME. Particulars: 1 h. The method, boiled down: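 Radioligand incubated 60 min with purified human SHBG or with human, rabbit or mouse serum. Size-exclusion HPLC (TSK3000): 0.1 M potassium phosphate/0.1 M Na2SO4 1:1 pH 6.8 for 20 min, then 0–40% CH3CN over 20 min, held 30 min, 0.7 mL/min.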

The nature of data set [9]: Ratio of drug level in tumor to uterus in athymic NCr mouse xenografted with human OVCAR-3 cells at 180 uCi, ip administered 9 days after tumor implantation as six fractionated doses every 4 days measured after 24 hrs by gamma counting. In kind it is ADME, organism-based. The settings on record: in vivo.
Data set [10] has as its target T1, Sex hormone-binding globulin. Description: Binding affinity to human sex hormone binding globulin assessed as intact compound remaining at 10 to 20 uCi/mL after 60 mins by instant thin layer chromatography. The data set is classed as ADME. The settings on record: read-out: Stability.
Data set [11] can be described thus: Ratio of drug level in tumor to uterus in athymic NCr mouse xenografted with human OVCAR-3 cells at 180 uCi, ip administered 9 days after tumor implantation as six fractionated doses every 4 days measured after 72 hrs by gamma counting. Particulars: in vivo. In kind it is ADME, organism-based.
In data set [12] the target is T2, Sex hormone-binding globulin. Description: Binding affinity to rabbit sex hormone binding globulin at 10 to 20 uCi/mL after 60 mins by reversed phase HPLC analysis. The data set is classed as ADME. Particulars: 1 h.
Data set [13] concerns LNCaP. The experiment in a line: Cellular uptake in single-cell suspension of nonproliferating human LNCAP cells expressing androgen receptor at 0.03 uCi/mL up to 2 hrs by gamma counting. Particulars: TDE = time-dependent effect. The data set is classed as ADME, cell-based. The essentials: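 Low-passage LNCaP held as single-cell suspension (non-proliferating) in RPMI-1640 with radioligand at 0.03 or 0.37 μCi/mL; whole-cell and nuclear radioactivity measured over time.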

The test system of data set [14] is OVCAR-3. The experiment in a line: Cytotoxicity against human OVCAR-3 cells expressing androgen receptor assessed as cell survival at 3 uCi/mL after 48 hrs. The data set is classed as functional. The essentials: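 NIH:OVCAR-3 cells were grown for 48 h with the 125I-labelled compound, and survival was plotted against the extracellular concentration in μCi/mL.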

Data set [15] concerns LNCaP. Description: Cellular uptake in proliferating human LNCAP cells expressing androgen receptor after 24 hrs by gamma counting. The data set is classed as ADME, cell-based. The method, boiled down:
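Proliferating LNCaP monolayers exposed 24 h to a range of radioligand concentrations; whole-cell uptake measured.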

Data set [16] in a line: Biodistribution in nonadherent tumors in stomach of athymic NCr mouse xenografted with human OVCAR-3 cells at 45 uCi, ip after 72 hrs by gamma counting. In kind it is ADME, organism-based. The settings on record: in vivo. The essentials: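 Athymic NCr-nu/nu mice with ip OVCAR-3; 45 μCi given ip without prior SSKI. Whole-body planar imaging at 72 h with region-of-interest analysis as percent of whole-body activity; peritoneal lavage cells and ascites counted.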

In data set [17] the test system is OVCAR-3. Description: Antitumor activity against human OVCAR-3 cells xenografted in athymic NCr mouse assessed as number of cancer cells in peritoneum at 180 uCi, ip administered 9 days after tumor implantation as six fractionated doses every 4 days measured after 2 weeks of last dose by gamma counting. In kind it is functional. The essentials:
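OVCAR-3 ip xenografts in athymic mice; six fractionated ip doses every 4 days, total 180 μCi/mouse, with PBS or vehicle ip controls. Nonadherent tumor cells recovered by peritoneal lavage at necropsy, counted and pellet-weighed.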

The nature of data set [18]: Ratio of drug level in tumor to blood in athymic NCr mouse xenografted with human OVCAR-3 cells at 180 uCi, ip administered 9 days after tumor implantation as six fractionated doses every 4 days measured after 72 hrs by gamma counting. The settings on record: tumour. The data set is classed as ADME, organism-based.
Data set [19] can be described thus: Ratio of drug level in tumor to spleen in athymic NCr mouse xenografted with human OVCAR-3 cells at 180 uCi, ip administered 9 days after tumor implantation as six fractionated doses every 4 days measured after 1.5 hrs by gamma counting. Particulars: in vivo. In kind it is ADME, organism-based.

Sequence of Albumin (P07724 whole entry): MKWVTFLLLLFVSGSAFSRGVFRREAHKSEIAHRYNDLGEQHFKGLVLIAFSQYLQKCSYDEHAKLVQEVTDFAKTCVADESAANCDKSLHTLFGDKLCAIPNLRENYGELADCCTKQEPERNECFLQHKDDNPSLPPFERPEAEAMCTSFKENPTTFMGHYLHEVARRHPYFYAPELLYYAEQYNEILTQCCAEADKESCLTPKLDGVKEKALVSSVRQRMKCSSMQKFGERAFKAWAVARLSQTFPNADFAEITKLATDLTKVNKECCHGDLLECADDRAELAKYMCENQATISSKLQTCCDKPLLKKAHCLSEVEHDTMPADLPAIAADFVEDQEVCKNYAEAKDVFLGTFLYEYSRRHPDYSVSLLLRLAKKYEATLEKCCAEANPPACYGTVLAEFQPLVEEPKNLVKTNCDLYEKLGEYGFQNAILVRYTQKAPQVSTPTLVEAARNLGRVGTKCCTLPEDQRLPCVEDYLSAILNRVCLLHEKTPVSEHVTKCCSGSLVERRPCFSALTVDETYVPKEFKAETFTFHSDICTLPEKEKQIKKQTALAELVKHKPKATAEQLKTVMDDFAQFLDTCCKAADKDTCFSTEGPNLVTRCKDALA

Turning to `C[C@]12CCC(=O)C[C@@H]1CC[C@@H]1[C@@H]2CC[C@]2(C)[C@@H](OC(=O)CCC(=O)O[C@H]3C[C@H](n4cc([125I])c(=O)[nH]c4=O)O[C@@H]3COP(=O)(O)O)CC[C@@H]12`, the Activity result is reported as “Active” in data set [1]; 1.2 g in data set [2]; “Active” in data set [3]; “Active” in data set [7]; “Active” in data set [8]. Besides, the Stability entry in [4] is reported as “Stable”. In addition, the Drug uptake in data set [5] stood at 0.027 %ID; in data set [6] it was 0.008 %ID.

`C[C@]12CCC(=O)C[C@@H]1CC[C@@H]1[C@@H]2CC[C@]2(C)[C@@H](OC(=O)CCC(=O)O[C@H]3C[C@H](n4cc([125I])c(=O)[nH]c4=O)O[C@@H]3CO)CC[C@@H]12`: the Ratio stood at 29.9 in [9], 7.4 in data set [11], 42.2 in [18] and 1 in data set [19]. In addition, in [10], the remaining at 1 h is above 91%. The Activity result is “Active” in [12] and 380000000 in [17]. Further, the Drug uptake result in data set [13] is recorded as “tde”; in [15], “Dose-dependent effect”; in data set [16], 3.4%. Besides, the Survival in [14] is on record as 50%.
